Active and inactive are the calls of the source. The rule behind the calls is not given here.
Key:
CCRF-CEM [1] = test: Cytotoxicity against human CEM cells after 72 hrs by MTT assay; assay type: functional, cell-based
Procedure, shortened: (§1)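 Cells kept in RPMI-1640 with 10% heat-inactivated FCS plus penicillin/streptomycin at 37 °C, 5% CO2. Seeded at 1 × 10^5 cells per well and treated at 0.001–100 µM for 72 h at 37 °C. Viability read by MTT. IC50 was the concentration killing 50% relative to untreated controls, by non-linear regression. Duplicate wells, three independent experiments.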

CCRF-CEM [2] = test: Cell cycle arrest in human CEM cells assessed as accumulation at G2/M phase at 10 uM after 18 hrs by flow cytometry; assay type: functional; conditions: in the assay text read “6.4 uM” for “10 uM”
Procedure, shortened: (§2)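 CEM cells grown in RPMI-1640 with 10% heat-inactivated FCS at 37 °C, 5% CO2, exposed to compound for 18 h at 37 °C. Fixed in 70% ethanol 18 h at 4 °C, RNase A (50 µg/ml) 0.5 h at 37 °C, then propidium iodide (final 50 µg/ml) 0.5 h at 4 °C. Flow cytometry on 10^4 cells per sample gave phase distribution.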

CCRF-CEM [3] = test: Induction of apoptosis in human CEM cells at 10 uM after 18 hrs by flow cytometry; assay type: functional; conditions: in the assay text read “6.4 uM” for “10 uM”
Procedure, shortened: (§3)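 CEM cells exposed 18 h at 37 °C, then ethanol-fixed, RNase-treated and stained with propidium iodide (final 50 µg/ml). Flow cytometry on 10^4 cells per sample. Dead cells were scored as the population left of the G1/G0 peak, reflecting DNA degradation, and reported as percent.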

Bos taurus [4] = species: Bos taurus; test: Inhibition of calf brain beta-tubulin polymerization at 6.4 uM after 30 mins by spectrophotometry
Procedure, shortened: (§4)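 Calf brain tubulin (100 µL at 1 mg/ml) was mixed with 400 µL buffer: 0.1 M MES, 1 mM EGTA, 0.5 mM MgCl2, 0.1 mM EDTA, 2.5 M glycerol. Compound or solvent control was added, then GTP to a final 1 mM. OD340 was read at 0 min (baseline) and at 30 min, with assembly at room temperature.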

CCRF-CEM [5] = test: Cytotoxicity against human CEM cells after 24 hrs by MTT assay; assay type: functional, cell-based
Procedure, shortened: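 CEM cells treated at a range of concentrations for 24 h. Cell death measured by MTT.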

Daudi = test: Cytotoxicity against human Daudi cells after 72 hrs by MTT assay; assay type: functional, cell-based; procedure, shortened: as §1
MCF7 = test: Cytotoxicity against human MCF7 cells after 72 hrs by MTT assay; assay type: functional, cell-based; conditions: MCF7, 72 h; procedure, shortened: as §1
Bel-7402 = test: Cytotoxicity against human Bel7402 cells after 72 hrs by MTT assay; assay type: functional, cell-based; conditions: Bel-7402, 72 h; procedure, shortened: as §1
DU-145 = test: Cytotoxicity against human DU145 cells after 72 hrs by MTT assay; assay type: functional, cell-based; conditions: DU-145, 72 h; procedure, shortened: as §1
PC-3 = test: Cytotoxicity against human PC3 cells after 72 hrs by MTT assay; assay type: functional, cell-based; conditions: PC-3, 72 h; procedure, shortened: as §1
[6] = Cytotoxicity against human DND1A cells after 72 hrs by MTT assay; assay type: functional, cell-based; procedure, shortened: as §1
LoVo = test: Cytotoxicity against human LoVo cells after 72 hrs by MTT assay; assay type: functional, cell-based; procedure, shortened: as §1
MIA PaCa-2 = test: Cytotoxicity against human MIAPaCa2 cells after 72 hrs by MTT assay; assay type: functional, cell-based; conditions: MIA PaCa-2, 72 h; procedure, shortened: as §1
CCRF-CEM [7] = test: Cell cycle arrest in human CEM cells assessed as accumulation at G0/G1 phase at 10 uM after 18 hrs by flow cytometry; assay type: functional; conditions: in the assay text read “6.4 uM” for “10 uM”; procedure, shortened: as §2
CCRF-CEM [8] = test: Cell cycle arrest in human CEM cells assessed as accumulation at S phase at 10 uM after 18 hrs by flow cytometry; assay type: functional; conditions: in the assay text read “6.4 uM” for “10 uM”; procedure, shortened: as §2
CCRF-CEM [9] = test: Cell cycle arrest in human CEM cells assessed as accumulation at G2/M phase at 3.2 uM after 18 hrs by flow cytometry; assay type: functional; procedure, shortened: as §2
CCRF-CEM [10] = test: Induction of apoptosis in human CEM cells at 3.2 uM after 18 hrs by flow cytometry; assay type: functional; procedure, shortened: as §3
CCRF-CEM [11] = test: Cell cycle arrest in human CEM cells assessed as accumulation at G0/G1 phase at 3.2 uM after 18 hrs by flow cytometry; assay type: functional; procedure, shortened: as §2
CCRF-CEM [12] = test: Cell cycle arrest in human CEM cells assessed as accumulation at S phase at 3.2 uM after 18 hrs by flow cytometry; assay type: functional; procedure, shortened: as §2
CCRF-CEM [13] = test: Cell cycle arrest in human CEM cells assessed as accumulation at S phase at 3.3 uM after 18 hrs by flow cytometry; assay type: functional; procedure, shortened: as §2
CCRF-CEM [14] = test: Cell cycle arrest in human CEM cells assessed as accumulation at G2/M phase at 3.3 uM after 18 hrs by flow cytometry; assay type: functional; procedure, shortened: as §2
CCRF-CEM [15] = test: Induction of apoptosis in human CEM cells at 3.3 uM after 18 hrs by flow cytometry; assay type: functional; procedure, shortened: as §3
Bos taurus [16] = species: Bos taurus; test: Inhibition of calf brain beta-tubulin polymerization at 3.3 uM after 30 mins by spectrophotometry; procedure, shortened: as §4
CCRF-CEM [17] = test: Cell cycle arrest in human CEM cells assessed as accumulation at G0/G1 phase at 3.3 uM after 18 hrs by flow cytometry; assay type: functional; procedure, shortened: as §2
CCRF-CEM [18] = test: Cell cycle arrest in human CEM cells assessed as accumulation at S phase at 6.4 uM after 18 hrs by flow cytometry; assay type: functional; conditions: in the assay text read “10 uM” for “6.4 uM”; procedure, shortened: as §2
CCRF-CEM [19] = test: Cell cycle arrest in human CEM cells assessed as accumulation at G2/M phase at 6.4 uM after 18 hrs by flow cytometry; assay type: functional; conditions: in the assay text read “10 uM” for “6.4 uM”; procedure, shortened: as §2
CCRF-CEM [20] = test: Induction of apoptosis in human CEM cells at 6.4 uM after 18 hrs by flow cytometry; assay type: functional; conditions: in the assay text read “10 uM” for “6.4 uM”; procedure, shortened: as §3
Bos taurus [21] = species: Bos taurus; test: Inhibition of calf brain beta-tubulin polymerization at 10 uM after 30 mins by spectrophotometry; procedure, shortened: as §4
CCRF-CEM [22] = test: Cell cycle arrest in human CEM cells assessed as accumulation at G0/G1 phase at 6.4 uM after 18 hrs by flow cytometry; assay type: functional; conditions: in the assay text read “10 uM” for “6.4 uM”; procedure, shortened: as §2

With `COc1cc(NC(=O)Nc2cccc(NC(=O)C(C)Br)c2)cc(OC)c1OC` (centres undefined) as the compound, how does the IC50 (CCRF-CEM [1]) read?
Its IC50 is 3990 nM.

With `O=C(CBr)NC(=O)Nc1cccc(NC(=O)CBr)c1` as the compound, how does the Activity (CCRF-CEM [2]) read?
The Activity was 13.2%.

And the Activity (CCRF-CEM [3])?
The Activity was 24.8%.

And the inhibition (Bos taurus [4])?
Its inhibition is “inactive”.

And the Activity (CCRF-CEM [5])?
The Activity was “Dose-dependent effect”.

And the IC50 (CCRF-CEM [1])?
Its IC50 is 560 nM.

And the IC50 (Daudi)?
Its IC50 is 380 nM.

And the IC50 (MCF7)?
The IC50 was 590 nM.

What about the IC50 (Bel-7402) of the same compound?
The IC50 was 4070 nM.

What about the IC50 (DU-145) of the same compound?
Its IC50 is 1280 nM.

And the IC50 (PC-3)?
The IC50 was greater than 100000 nM.

And the IC50 [6]?
Its IC50 is 510 nM.

What about the IC50 (LoVo) of the same compound?
The IC50 was 1990 nM.

And the IC50 (MIA PaCa-2)?
The IC50 was 2810 nM.

And the Activity (CCRF-CEM [7])?
The Activity was 48.3%.

And the Activity (CCRF-CEM [8])?
The Activity was 13.7%.

With `CC(Br)C(=O)Nc1cccc(C(=O)NC(N)=O)c1` (centres undefined) as the compound, how does the Activity (CCRF-CEM [9]) read?
The Activity was 63.2%.

What about the Activity (CCRF-CEM [10]) of the same compound?
Its Activity is 9.5%.

And the IC50 (CCRF-CEM [1])?
The IC50 was 1470 nM.

And the Activity (CCRF-CEM [11])?
The Activity was 2%.

What about the Activity (CCRF-CEM [12]) of the same compound?
The Activity was 25.3%.

For `O=C(CCCl)NC(=O)Nc1cccc(NC(=O)CBr)c1`, which IC50 (CCRF-CEM [1]) is on record?
The IC50 was 1900 nM.

For `O=C(CBr)Nc1cccc(NC(=O)NCCCl)c1`, which IC50 (CCRF-CEM [1]) is on record?
Its IC50 is 770 nM.

For `O=C(CBr)Nc1cccc(NC(=O)Nc2ccccc2)c1`, which IC50 (CCRF-CEM [1]) is on record?
Its IC50 is 860 nM.

Which IC50 (CCRF-CEM [1]) does the source give for `CC(Br)C(=O)Nc1cccc(NC(=O)NCCCl)c1` (centres undefined) here?
Its IC50 is 22700 nM.

With `O=CNC(=O)Nc1cccc(NC(=O)CBr)c1` as the compound, how does the Activity (CCRF-CEM [13]) read?
Its Activity is 12.9%.

And the Activity (CCRF-CEM [14])?
The Activity was 2%.

And the Activity (CCRF-CEM [15])?
Its Activity is 52.6%.

What about the inhibition (Bos taurus [16]) of the same compound?
Its inhibition is “inactive”.

And the IC50 (CCRF-CEM [1])?
Its IC50 is 850 nM.

And the Activity (CCRF-CEM [17])?
The Activity was 33.5%.

For `O=C(CI)Nc1cccc(NC(=O)NCCCl)c1`, which Activity (CCRF-CEM [18]) is on record?
The Activity was 30.1%.

What about the Activity (CCRF-CEM [19]) of the same compound?
The Activity was 2.6%.

And the Activity (CCRF-CEM [20])?
The Activity was 33.2%.

What about the inhibition (Bos taurus [21]) of the same compound?
The inhibition was “inactive”.

And the IC50 (CCRF-CEM [1])?
The IC50 was 100 nM.

What about the Activity (CCRF-CEM [22]) of the same compound?
Its Activity is 34.1%.

Which IC50 (CCRF-CEM [1]) does the source give for `CC(Br)C(=O)Nc1cccc(NC(=O)NC=O)c1` (centres undefined) here?
The IC50 was 10200 nM.

For `CC(=O)NC(=O)Nc1cccc(NC(=O)C(C)Br)c1` (centres undefined), which IC50 (CCRF-CEM [1]) is on record?
The IC50 was 10600 nM.

Which IC50 (CCRF-CEM [1]) does the source give for `NC(=O)NC(=O)c1cccc(NC(=O)CBr)c1` here?
The IC50 was 725 nM.

For `CC(Br)C(=O)NC(=O)Nc1cccc(NC(=O)C(C)Br)c1` (centres undefined), which IC50 (CCRF-CEM [1]) is on record?
Its IC50 is 1340 nM.

With `CC(=O)NC(=O)Nc1cccc(NC(=O)CBr)c1` as the compound, how does the IC50 (CCRF-CEM [1]) read?
The IC50 was 3200 nM.

Which IC50 (CCRF-CEM [1]) does the source give for `COc1cc(NC(=O)Nc2cccc(NC(=O)CBr)c2)cc(OC)c1OC` here?
Its IC50 is 1000 nM.

With `CC(Br)C(=O)Nc1cccc(NC(=O)NC(=O)CCCl)c1` (centres undefined) as the compound, how does the IC50 (CCRF-CEM [1]) read?
Its IC50 is 2050 nM.

— ChEMBL document CHEMBL1137761, “Synthesis and activity evaluation of phenylurea derivatives as potent antitumor agents” (Bioorg Med Chem, 2009)
